# Results pooled from the literature.
# Lines come from different studies, so protocols differ.
# PIK3CA M1043I: Phosphatidylinositol 4,5-bisphosphate 3-kinase catalytic subunit alpha isoform (PIK3CA, Homo sapiens, UniProt P42336, M1043I)
# PIK3CA E545K: Phosphatidylinositol 4,5-bisphosphate 3-kinase catalytic subunit alpha isoform (PIK3CA, Homo sapiens, UniProt P42336, E545K)
# PIK3CA C420R: Phosphatidylinositol 4,5-bisphosphate 3-kinase catalytic subunit alpha isoform (PIK3CA, Homo sapiens, UniProt P42336, C420R)
# PIK3CA: Phosphatidylinositol 4,5-bisphosphate 3-kinase catalytic subunit alpha isoform (PIK3CA, Homo sapiens, UniProt P42336)
# PIK3CA I800L: Phosphatidylinositol 4,5-bisphosphate 3-kinase catalytic subunit alpha isoform (PIK3CA, Homo sapiens, UniProt P42336, I800L)
# PIK3CA E545A: Phosphatidylinositol 4,5-bisphosphate 3-kinase catalytic subunit alpha isoform (PIK3CA, Homo sapiens, UniProt P42336, E545A)
# PIK3CA H1047L: Phosphatidylinositol 4,5-bisphosphate 3-kinase catalytic subunit alpha isoform (PIK3CA, Homo sapiens, UniProt P42336, H1047L)
# PIK3CA Q546K: Phosphatidylinositol 4,5-bisphosphate 3-kinase catalytic subunit alpha isoform (PIK3CA, Homo sapiens, UniProt P42336, Q546K)
target,read-out,technique,tested at,remaining binding,SMILES
PIK3CA M1043I,binding,competition with immobilised ligand,1 µM,100%,CCN1CCN(Cc2ccc(C(=O)Nc3ccc(C)c(Oc4ccc5c(c4)CC(=O)N5)c3)cc2C(F)(F)F)CC1
PIK3CA E545K,cell-free assay,competition with immobilised ligand,0.1 µM,53%,CS(=O)(=O)N1CCCC(NC(=O)[C@H](CCC2CCCCC2)NC(=O)c2ccc(CNc3ncnc4c3nnn4-c3ccccc3)cc2)C1 (stereo partly shown)
PIK3CA C420R,binding,competition with immobilised ligand,1 µM,90%,CNC(=O)[C@@H]1CC[C@@H](n2c(-c3ccc4cnccc4c3)nc3ccc(C(=O)NCc4cccc(C(N)=O)c4)cc32)C1
PIK3CA C420R,cell-free assay,competition with immobilised ligand,1 µM,92%,FC(F)(F)c1ccc2c(c1)nc(-c1cccnc1)n2C1CC1
PIK3CA,binding,competition with immobilised ligand,1 µM,100%,O=C(c1ccc(Nc2nccc(-c3cc4ccccc4s3)n2)cc1)N1CCC(N2CCCC2)CC1
PIK3CA I800L,binding,competition with immobilised ligand,10 µM,77%,c1cncc(-c2cccc(Nc3nccc(NC4CCCCC4)n3)c2)c1
PIK3CA,binding,competition with immobilised ligand,1 µM,100%,O=C(NCCCN1CCOCC1)c1ccc(Nc2ncc(Cl)c(-c3ccc(Cl)s3)n2)cc1
PIK3CA,cell-free assay,competition with immobilised ligand,1 µM,100%,NS(=O)(=O)c1cc(NC(=O)C2(c3ccccc3Cl)CC2)ccc1Oc1cccc(Cl)c1
PIK3CA E545K,binding,competition with immobilised ligand,1 µM,64%,O=C(Nc1c[nH]nc1C(=O)NC1CCNCC1)c1cc(F)cc(F)c1
PIK3CA M1043I,cell-free assay,competition with immobilised ligand,5 µM,100%,COc1ncc2cc3ccccc3nc2c1C#N
"Phosphatidylinositol 4,5-bisphosphate 3-kinase catalytic subunit alpha isoform (PIK3CA, Homo sapiens, UniProt P42336, H1047Y)",binding,,10 µM,27%,CN1CCN(c2ccc(Nc3nccc(-c4cccc([N+](=O)[O-])c4)n3)cc2C(F)(F)F)CC1
PIK3CA E545K,binding,competition with immobilised ligand,1 µM,48%,CO[C@@H](C)c1c(Nc2ccc([C@H](N(C)C(=O)C3CCS(=O)(=O)CC3)C(F)(F)F)cc2)cnc2cc(Cl)nn12
PIK3CA E545A,binding,,1 µM,100%,CN(CCCC(F)(F)F)c1nccc(-c2cnn3ncccc23)n1
PIK3CA I800L,cell-free assay,competition with immobilised ligand,1 µM,100%,Cc1c(C(=O)O)cc(-c2ccc(C3CCNCC3)cc2)c2ccc(-c3ccc(C(F)(F)F)cc3)cc12
PIK3CA C420R,binding,,1 µM,72%,CC1CCCN1c1nccc(-c2cnn3ncccc23)n1 (stereo not shown)
PIK3CA I800L,binding,competition with immobilised ligand,1 µM,81%,Nc1ncc2c(n1)-c1c([nH]c3ccc(C#CC4CC4)cc13)CCCC2
PIK3CA H1047L,binding,,1 µM,76%,COc1ccnn2ncc(-c3ccnc(N(C)C)n3)c12
PIK3CA M1043I,cell-free assay,competition with immobilised ligand,0.1 µM,88%,COCCOc1nc(-c2ccc(Cl)nc2)nc2c1CN(C(=O)c1ncn3ccccc13)CC2
PIK3CA E545A,binding,competition with immobilised ligand,1 µM,84%,O=C(NCCCN1CCOCC1)c1ccc(Nc2nccc(-c3cc4ccccc4s3)n2)cc1
PIK3CA H1047L,binding,,1 µM,75%,N[C@H]1CCN(c2nccc(-c3cnn4ncccc34)n2)C1
PIK3CA H1047L,cell-free assay,competition with immobilised ligand,1 µM,60%,Nc1cnc(N2CCc3cc(S(=O)(=O)Nc4c(F)cc(Cl)cc4F)cc(N4CCCC4=O)c32)nc1
PIK3CA C420R,binding,,1 µM,100%,Cc1cnn2ncc(-c3ccnc(N(C)C)n3)c2c1
PIK3CA E545A,cell-free assay,competition with immobilised ligand,1 µM,100%,C[C@@]1(Cc2ccc(C#N)cc2)C(=O)N(c2cc(Cl)cc(Cl)c2)c2ncc(C(=O)NC3(c4nc(C5CCC5)no4)CC3)n21
PIK3CA I800L,binding,competition with immobilised ligand,1 µM,92%,O=C(c1ccc(Nc2ncc(Cl)c(-c3ccc(Cl)s3)n2)cc1)N1CCC(N2CCCC2)CC1
PIK3CA E545A,binding,competition with immobilised ligand,1 µM,100%,O=C(NCC1CCOCC1)c1n[nH]cc1NC(=O)c1c(F)cccc1F
PIK3CA E545K,binding,,1 µM,63%,CN(C)c1ncc(F)c(-c2cnn3ncccc23)n1
PIK3CA M1043I,binding,competition with immobilised ligand,1 µM,74%,Cc1cnc(Nc2ccc(C(=O)N3CCC(N4CCCC4)CC3)cc2)nc1-c1cc2ccccc2s1
PIK3CA Q546K,binding,,1 µM,55%,F[C@@H]1CCN(c2nccc(-c3cnn4ncccc34)n2)C1
PIK3CA Q546K,binding,competition with immobilised ligand,1 µM,100%,COc1cnc(Nc2cccc(S(N)(=O)=O)c2)nc1N1CCN(c2ccccc2)C(=O)C1
PIK3CA E545K,binding,,10 µM,68%,CN1CCN(c2ccc(Nc3nccc(-c4ccccc4)n3)cc2C(F)(F)F)CC1
PIK3CA H1047L,binding,competition with immobilised ligand,1 µM,0.45%,C=CC(=O)N1CCC(C(=O)NCC(=O)N2CCN(c3nc(-c4cnc(N)nc4C(F)F)nc(N4CCOCC4)n3)CC2)CC1
PIK3CA Q546K,binding,competition with immobilised ligand,0.1 µM,77%,C[C@@H](c1ccc(-n2cnc3c(N)ncnc32)cc1)N1CCc2nn(C)c(Cc3ccccc3)c2C1=O
PIK3CA,binding,,1 µM,79%,c1cnn2ncc(-c3ccnc(N4CCC45COC5)n3)c2c1
"Phosphatidylinositol 4,5-bisphosphate 3-kinase catalytic subunit alpha isoform (PIK3CA, Homo sapiens, UniProt P42336, E542K)",binding,competition with immobilised ligand,1 µM,93%,COc1cnc(Nc2cccc(S(N)(=O)=O)c2)nc1N1CCN(c2ccccc2)CC1
